These results are taken from BindingDB's records for doi:10.1021/jm950541c (Georgia Institute of Technology, 1996).

One may read the Ki as a measure of affinity in units of concentration, obtained from inhibition or displacement.

The experiment concerns the target T1, Calpain-2 catalytic subunit (Homo sapiens, UniProt P17655).
T1 sequence (P17655 whole entry): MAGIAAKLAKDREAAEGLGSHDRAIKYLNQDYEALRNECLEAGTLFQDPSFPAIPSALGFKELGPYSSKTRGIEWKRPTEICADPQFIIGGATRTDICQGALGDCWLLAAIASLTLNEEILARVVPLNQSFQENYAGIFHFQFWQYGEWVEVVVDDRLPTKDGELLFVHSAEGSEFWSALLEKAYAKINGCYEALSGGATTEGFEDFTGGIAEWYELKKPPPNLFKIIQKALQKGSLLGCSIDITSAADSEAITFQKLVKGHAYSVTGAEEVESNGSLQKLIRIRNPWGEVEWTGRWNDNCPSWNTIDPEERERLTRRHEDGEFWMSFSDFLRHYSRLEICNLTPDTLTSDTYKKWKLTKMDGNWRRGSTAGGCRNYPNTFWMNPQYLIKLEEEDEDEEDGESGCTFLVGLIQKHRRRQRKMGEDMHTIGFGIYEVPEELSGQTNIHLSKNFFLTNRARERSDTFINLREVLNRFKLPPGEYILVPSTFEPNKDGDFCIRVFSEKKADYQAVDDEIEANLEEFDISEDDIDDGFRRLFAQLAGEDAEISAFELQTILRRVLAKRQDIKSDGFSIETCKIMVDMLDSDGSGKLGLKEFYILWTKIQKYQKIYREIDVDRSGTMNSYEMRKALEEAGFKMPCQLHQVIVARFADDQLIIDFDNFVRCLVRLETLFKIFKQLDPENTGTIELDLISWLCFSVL
The experiment can be described thus: Compound was evaluated for the inhibition of Cysteine protease Calpain 2. Put shortly:
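Calpain assay in 25 mM Tris, pH 8.0, with 10 mM CaCl₂ and 5% DMSO. Suc-Leu-AMC hydrolysis was read as initial velocity (t = 30-60 s) after a 30 s delay, at room temperature. Five or more inhibitor concentrations (not above 2 × K_obs) were used at two fixed substrate levels. Ki came from Dixon plots (1/v vs I) averaged over triplicates.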

For `CCC(NC(=O)C(CC(C)C)NC(=O)OCc1ccccc1)C(=O)C(=O)NCc1cc(OC)cc(OC)c1` (centres undefined) [{1-[1-(3,5-Dimethoxy-benzylaminooxalyl)-propylcarbamoyl]-3-methyl-butyl}-carbamic acid benzyl ester], the affinity, expressed as Ki, was 22 nM.
Then `CCC(NC(=O)C(CC(C)C)NC(=O)OCc1ccccc1)C(=O)C(=O)NCCCn1ccnc1` (centres undefined) [{1-[1-(3-Imidazol-1-yl-propylaminooxalyl)-propylcarbamoyl]-3-methyl-butyl}-carbamic acid benzyl ester], with 68 nM.
Then `CCC(NC(=O)C(CC(C)C)NC(=O)OCc1ccccc1)C(=O)C(=O)NCC1(C)CC(O)CC(C)(C)C1` (centres undefined) [{1-[1-(5-Hydroxy-1,3,3-trimethyl-cyclohexylmethyl)-aminooxalyl]-propylcarbamoyl}-3-methyl-butyl)-carbamic acid benzyl ester], with 69 nM; and `CCC(NC(=O)C(CC(C)C)NC(=O)OCc1ccccc1)C(=O)C(=O)NCCCCCO` (centres undefined) [{1-[1-(5-Hydroxy-pentylaminooxalyl)-propylcarbamoyl]-3-methyl-butyl}-carbamic acid benzyl ester], with 51 nM.
Then `CCC(NC(=O)C(CC(C)C)NC(=O)OCc1ccccc1)C(=O)C(=O)NCc1ccco1` (centres undefined) [{1-[1-(Furan-2-ylmethyl)-aminooxalyl]-propylcarbamoyl}-3-methyl-butyl)-carbamic acid benzyl ester], with 33 nM; and `CCC(NC(=O)C(CC(C)C)NC(=O)OCc1ccccc1)C(=O)C(=O)NCc1nccc2ccccc12` (centres undefined) [{1-[1-(Isoquinolin-1-ylmethyl)-aminooxalyl]-propylcarbamoyl}-3-methyl-butyl)-carbamic acid benzyl ester], with 150 nM; and `CC(C)CC(NC(=O)OCc1ccccc1)C(=O)NC(Cc1ccccc1)C(=O)C(=O)NCC(O)c1c(F)c(F)c(F)c(F)c1F` (centres undefined) [{1-[1-Benzyl-2-(2-hydroxy-2-pentafluorophenyl-ethylcarbamoyl)-2-oxo-ethylcarbamoyl]-3-methyl-butyl}-carbamic acid benzyl ester], with 350 nM.
In turn, `CC(C)CC(NC(=O)OCc1ccccc1)C(=O)NC(Cc1ccccc1)C(=O)C(=O)NCC(O)c1ccccc1` (centres undefined) [{1-[1-Benzyl-2-(2-hydroxy-2-phenyl-ethylcarbamoyl)-2-oxo-ethylcarbamoyl]-3-methyl-butyl}-carbamic acid benzyl ester] showed a Ki of 50 nM.
In turn, `CC(C)CC(NC(=O)OCc1ccccc1)C(=O)NC(Cc1ccccc1)C(=O)C(=O)NCCCN1CCOCC1` (centres undefined) [{1-[1-Benzyl-2-(3-morpholin-4-yl-propylcarbamoyl)-2-oxo-ethylcarbamoyl]-3-methyl-butyl}-carbamic acid benzyl ester] came in with a Ki of 330 nM. Compared with the last compound, the Ki is about 6.6-fold higher.
Then `CCC(NC(=O)C(CC(C)C)NC(=O)OCc1ccccc1)C(=O)C(=O)NCc1nc2c(c(=O)n(C)c(=O)n2C)n1C` (centres undefined) [{3-Methyl-1-[1-(1,3,7-trimethyl-2,6-dioxo-2,3,6,7-tetrahydro-1H-purin-8-ylmethyl)-aminooxalyl]-propylcarbamoyl}-butyl)-carbamic acid benzyl ester], with 4600 nM; and `CCC(NC(=O)C(CC(C)C)NC(=O)OCc1ccccc1)C(=O)C(=O)NCCc1ccccn1` (centres undefined) [{3-Methyl-1-[1-(2-pyridin-2-yl-ethylaminooxalyl)-propylcarbamoyl]-butyl}-carbamic acid benzyl ester], with 470 nM; and `CCCC(NC(=O)C(CC(C)C)NC(=O)OCc1ccccc1)C(=O)C(=O)NCCCN1CCOCC1` (centres undefined) [{3-Methyl-1-[1-(3-morpholin-4-yl-propylaminooxalyl)-butylcarbamoyl]-butyl}-carbamic acid benzyl ester], with 100 nM.
Turning to `CCC(NC(=O)C(CC(C)C)NC(=O)OCc1ccccc1)C(=O)C(=O)NCc1ccccn1` (centres undefined) [{3-Methyl-1-[1-(pyridin-2-ylmethyl)-aminooxalyl]-propylcarbamoyl}-butyl)-carbamic acid benzyl ester], the Ki came to 17 nM.
Then `CCC(NC(=O)C(CC(C)C)NC(=O)OCc1ccccc1)C(=O)C(=O)NCc1ccncc1` (centres undefined) [{3-Methyl-1-[1-(pyridin-4-ylmethyl)-aminooxalyl]-propylcarbamoyl}-butyl)-carbamic acid benzyl ester], with 110 nM.
